Assay type in all cases: functional
The test system of assay [1] is Rattus norvegicus. The assay can be described thus: Ability (% reversal in rats) to reverse electroconvulsive shock-induced amnesia in rodents at a dose of 0.10 (mg/kg) (following intramuscular dosing). In short, it runs like this:
(§1)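 Passive avoidance (step-through, lighted vs darkened compartment). […], ECS (20 mA, 1 s) was given transcorneally via saline-soaked electrodes, and maximal hindlimb extension was required. Drug was given im at selected doses 2 h post-training. One hour later, entry latency to the dark side was recorded, with 60 s counted as retention. At least 75% of ECS controls had to be amnesic. Replicates were mostly not run.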

Assay [2] relates to Rattus norvegicus. The assay can be described thus: Ability (% reversal in rats) to reverse electroconvulsive shock-induced amnesia in rodents at a dose of 0.010 (mg/kg) administered intramuscularly (im). In outline:
as §1

Assay [3] has as its system Rattus norvegicus. The assay can be described thus: Compound was tested for its ability (% reversal in rats) to reverse electroconvulsive shock-induced amnesia in rodents at a dose of 10 (mg/kg) administered intramuscularly (im). In outline:
as §1

Assay [4] relates to Rattus norvegicus. Put plainly: Ability (% reversal in rats) to reverse electroconvulsive shock-induced amnesia in rodents at a dose of 0.0010 (mg/kg) (following i.m. administration). In outline: as §1
Assay [5] concerns Rattus norvegicus. The assay can be described thus: Compound was tested for its ability (% reversal in rats) to reverse electroconvulsive shock-induced amnesia in rodents at a dose of 1 (mg/kg) administered intramuscularly (im). In outline: as §1
Assay [6] has as its system Rattus norvegicus. Put plainly: Compound was tested for its ability (% reversal in rats) to reverse electroconvulsive shock-induced amnesia in rodents at a dose of 100 (mg/kg) administered intramuscularly (im). In short, it runs like this:
as §1

Assay [7] deals with Rattus norvegicus. The assay can be described thus: Compound was tested for its ability (% reversal in rats) to reverse electroconvulsive shock-induced amnesia in rodents at a dose of 0.032 (mg/kg) administered intramuscularly (im). In short, it runs like this:
as §1

The test system of assay [8] is Rattus norvegicus. Put plainly: Compound was tested for its ability (% reversal in rats) to reverse electroconvulsive shock-induced amnesia in rodents at a dose of 0.0001 (mg/kg) administered intramuscularly (im). In short, it runs like this:
as §1

Assay [9] deals with Rattus norvegicus. The assay can be described thus: Compound was tested for its ability (% reversal in rats) to reverse electroconvulsive shock-induced amnesia in rodents at a dose of 1 (mg/kg) administered intramuscularly (im). In outline:
as §1

The subject of assay [10] is Rattus norvegicus. The assay can be described thus: Compound was tested for its ability (% reversal in rats) to reverse electroconvulsive shock-induced amnesia in rodents at a dose of 0.0010 (mg/kg) administered intramuscularly (im). In outline: as §1
Assay [11] relates to Rattus norvegicus. The assay can be described thus: Compound was tested for its ability (% reversal in rats) to reverse electroconvulsive shock-induced amnesia in rodents at a dose of 0.010 (mg/kg) administered intramuscularly (im). In outline:
as §1

The test system of assay [12] is Rattus norvegicus. The assay can be described thus: Compound was tested for its ability (% reversal in rats) to reverse electroconvulsive shock-induced amnesia in rodents at a dose of 0.10 (mg/kg) administered intramuscularly (im). In short, it runs like this:
as §1

The subject of assay [13] is Rattus norvegicus. Put plainly: Compound was tested for its ability (% reversal in rats) to reverse electroconvulsive shock-induced amnesia in rodents at a dose of 0.001 (mg/kg) administered intramuscularly (im). In short, it runs like this:
as §1

Assay [14] relates to Rattus norvegicus. Put plainly: Compound was tested for its ability (% reversal in rats) to reverse electroconvulsive shock-induced amnesia in rodents at a dose of 100 (mg/kg) administered intramuscularly (im). In short, it runs like this: as §1
For assay [15], the system named is Rattus norvegicus. Put plainly: Compound was tested for its ability (% reversal in rats) to reverse electroconvulsive shock-induced amnesia in rodents at a dose of 1(mg/kg) administered intramuscularly (im). In outline: as §1
The subject of assay [16] is Mus musculus. The assay can be described thus: Compound was tested for its ability (% reversal in mice) to reverse electroconvulsive shock-induced amnesia in rodents at a dose of 10 (mg/kg) administered intramuscularly (im). In short, it runs like this:
as §1

The test system of assay [17] is Rattus norvegicus. The assay can be described thus: Compound was tested for its ability (% reversal in rats) to reverse electroconvulsive shock-induced amnesia in rodents at a dose of 0.1 (mg/kg) administered intramuscularly (im). In short, it runs like this:
as §1

The test system of assay [18] is Mus musculus. The assay can be described thus: Compound was tested for its ability (% reversal in mice) to reverse electroconvulsive shock-induced amnesia in rodents at a dose of 0.1 (mg/kg) administered intramuscularly (im). In short, it runs like this: as §1
Assay [19] has as its system Mus musculus. Put plainly: Compound was tested for its ability (% reversal in mice) to reverse electroconvulsive shock-induced amnesia in rodents at a dose of 1 (mg/kg) administered intramuscularly (im). In short, it runs like this: as §1
In assay [20] the test system is Mus musculus. Put plainly: Compound was tested for its ability (% reversal in mice) to reverse electroconvulsive shock-induced amnesia in rodents at a dose of 100 (mg/kg) administered intramuscularly (im). In outline: as §1
The subject of assay [21] is Rattus norvegicus. The assay can be described thus: Compound was tested for its ability (% reversal in rats) to reverse electroconvulsive shock-induced amnesia in rodents at a dose of 10 (mg/kg) administered intramuscularly (im). In outline:
as §1

Assay [22] has as its system Rattus norvegicus. Put plainly: Compound was tested for its ability (% reversal in rats) to reverse electroconvulsive shock-induced amnesia in rodents at a dose of 0.00010 (mg/kg) administered intramuscularly (im). In short, it runs like this:
as §1

Assay [23] relates to Mus musculus. Put plainly: Ability to reverse electroconvulsive shock-induced amnesia in rodents following 0.01 mg/kg i.m. administration. Particulars: route intramuscular. In outline:
as §1

The subject of assay [24] is Mus musculus. The assay can be described thus: Ability to reverse electroconvulsive shock-induced amnesia in rodents following 0.1 mg/kg i.m. administration. Conditions: route intramuscular. In outline:
as §1

Assay [25] relates to Mus musculus. Put plainly: Ability to reverse electroconvulsive shock-induced amnesia in rodents following 1 ug/kg i.m. administration. In outline:
as §1

The subject of assay [26] is Rattus norvegicus. Put plainly: Compound was tested for its ability (% reversal in rats) to reverse electroconvulsive shock-induced amnesia in rodents at a dose of 50 (mg/kg) administered intramuscularly (im). In short, it runs like this:
as §1

Molecules are shown by their SMILES. Residues, ends and D or L forms follow the SMILES beside them. *: point of attachment. Cbz = O=C(OCc1ccccc1)*

As to `Cc1ccc(S(=O)(=O)N2CCCC2CN[C@@H](CC(C)C)C(=O)NCC(N)=O)cc1` (some centres not stated), the Reversal in assay [1] was determined as 34%; in assay [2] it was 0%; in assay [3], 62%; in assay [4], 0%; in assay [5], 75%; in assay [6], 87%.

With `O=C(NC(Cc1ccccc1)CN1C(=O)C2CCCN2C(=O)C1Cc1c[nH]cn1)c1ccccc1` (configuration not stated), the Reversal in assay [1] came to 43%; in [2], 0%; in [3] it was 30%; in assay [4] it was 0%; in assay [5], 50%; in assay [6] it was 83%.

Regarding `CC(C)CC(CS(=O)(=O)CC(=O)O)NC(=O)C1CCCN1C(=O)OCc1ccccc1` (configuration not stated), the Reversal worked out at 66% in assay [7], 0% in assay [1] and 50% in assay [4].

Consider `CC(C)CC(N)CN1CC(=O)NC(CC(C)C)C1` (configuration not stated), for which the Reversal in assay [1] amounted to 66%; in assay [2], 83%; in assay [3], 0%; in assay [4] it was 50%; in assay [8], 82%; in [5], 20%. For the same compound, the Reversal in [6] came out at 24%.

Turning to `CC(C)CC(CNCC(=O)O)NC(=O)C1CCC(=O)N1` (configuration not stated), the Reversal was 33% in assay [1]; 33% in [2]; 0% in [3]; 33% in assay [4]; 66% in [9]; 50% in [6].

Turning to `CC(C)CC(/C=C/CC(N)=O)NC(=O)C1CCC(=O)N1` (configuration not stated), the values for the Reversal in assay [10], in assay [11] and in [12] were 11%, 0% and 44%, respectively.

As for `CC(C)CC1CN(C[C@H](CC(C)C)NC(=O)[C@@H]2CCCN2C(=O)OCc2ccccc2)CC(=O)N1` (some centres not stated), the Reversal in assay [1] stood at 50%; in [13] it was 17%; in assay [2], 17%; in [3], 0%; in [5], 0%; in assay [6], 80%.

In the case of `CC(C)C[C@@H](CNCC(N)=O)NC(=O)[C@@H]1CCCN1C(=O)OCc1ccccc1`, the Reversal is 43% in assay [1]; 0% in assay [14]; 43% in assay [2]; 0% in assay [3]; 43% in [4]; 0% in assay [5].

Turning to `O=C(NCCCCC(CO)NC(=O)C1CCCN1C(=O)OCc1ccccc1)OCc1ccccc1` (configuration not stated), the Reversal in assay [1] is 40%; in assay [2] it was 40%; in [3], 20%; in assay [4] it was 50%; in assay [5], 0%; in assay [6] it was 0%.

Take `CC(C)CC(CNCC(=O)O)NCC1CCCN1C(=O)OCc1ccccc1` (configuration not stated): the Reversal in assay [1] is recorded as 14%; in assay [2], 20%; in assay [3] it was 0%; in [4], 0%; in assay [6], 40%; in assay [15], 10%.

Consider `CC(C)C[C@@H](CSCC(=O)O)NCC1CCCN1C(=O)OCc1ccccc1` (some centres not stated), for which the Reversal in [1] came to 60%; in assay [2] it was 80%; in [3] it was 0%; in assay [4], 20%; in assay [5], 60%; in assay [6] it was 100%.

Regarding `CC(C)CC(CSCC(=O)O)NC(=O)C1CC(=O)CN1C(=O)OCc1ccccc1` (configuration not stated), the Reversal in [16] amounted to 0%; in assay [2] it was 50%; in assay [17], 83%; in assay [3] it was 80%; in assay [18], 17%; in assay [4], 17%. The Reversal came to 100% in assay [5] and 17% in assay [19].

As for `O=C1COCC2CCCN12` (configuration not stated), the Reversal is 63% in assay [20]; 77% in assay [16]; 33% in assay [1]; 33% in assay [2]; 0% in [4]; 58% in assay [19].

As to `NC(=O)COCC(Cc1ccccc1)NC(=O)C1CCCN1C(=O)OCc1ccccc1` (configuration not stated), the Reversal in assay [20] is recorded as 71%; in assay [16], 59%; in [1], 0%; in assay [21] it was 42%; in assay [2], 11%; in [4], 11%. In addition, the results for the Reversal in assay [5], in [19] and in assay [6] were 25%, 20% and 25%, respectively.

For `CC(C)CC(CSCC(N)=O)NC(=O)C1CCCN1C(=O)OCc1ccccc1` (configuration not stated), the Reversal stood at 50% in [1], 33% in assay [11], 66% in assay [4] and 0% in assay [22].

In the case of `COc1ccc(C(=O)N2CCCC2C(=O)NC(CSCC(=O)O)CC(C)C)cc1` (configuration not stated), the Reversal turned out to be 60% in assay [1]; 50% in assay [23]; 0% in [11]; 40% in assay [4]; 12% in assay [24]; 12% in assay [25].

On to `CC(C)CC(NCC1CCCN1C(=O)OCc1ccccc1)C(=O)NCC(N)=O` (configuration not stated), for which the Reversal in [20] turned out to be 57%; in assay [16] it was 67%; in [1], 0%; in [2] it was 0%; in assay [3], 60%; in assay [4], 11%. For the same compound, the Reversal was determined as 80% in [5], 85% in [19] and 60% in assay [6].

`Cc1ccc(S(=O)(=O)N2CCCC2CNC(CNCC(=O)O)CC(C)C)cc1` (configuration not stated): the Reversal in [1] is recorded as 40%; in [2] it was 0%; in [3], 80%; in assay [26], 0%; in assay [4] it was 0%; in [9] it was 20%.

For the compound `CC(C)CC(CSCC(=O)O)NC(=O)C1CCC(=O)N1C(=O)OCc1ccccc1` (configuration not stated), the Reversal in assay [1] is given as 0%; in assay [21] it was 0%; in assay [2], 33%; in [4], 33%; in assay [5], 0%; in assay [6] it was 0%.

As to `NCCCC[C@H](NC(=O)[C@@H]1CCCN1C(=O)[C@@H]1CSSC[C@H](N)C(=O)N[C@@H](Cc2ccc(O)cc2)C(=O)N[C@@H](Cc2ccccc2)C(=O)N[C@@H](CCC(N)=O)C(=O)N[C@@H](CC(N)=O)C(=O)N1)C(=O)NCC(N)=O`, the Reversal in [1] was found to be 56%; in assay [23] it was 58%; in assay [11] it was 20%; in [4], 20%; in [24], 67%; in assay [25], 58%.

For the compound `NC(=O)CNC(=O)[C@H](CCCCNC(=O)OCc1ccccc1)NC(=O)[C@@H]1CCCN1` (H-Pro-Lys(Cbz)-Gly-NH2), the Reversal in [1] is 60%; in [23] it was 92%; in assay [11], 40%; in assay [4] it was 60%; in assay [24] it was 100%; in [25] it was 66%.

Source of the values: ChEMBL document CHEMBL1123291, “Modified di- and tripeptides of the C-terminal portion of oxytocin and vasopressin as possible cognition activation agents” (1986).
